Paper PMC9090800 (RSC Advances, 2018)
≈ marks a conversion by molar mass, not a printed value.

Key:
[1] = test system: C. albicans (ATCC 90028); experiment: In vitro anticandidal activity, broth dilution; format: cell-based; conditions: Candida albicans, ATCC90028, 24 h, read-out: IC50 ± S.D, C. albicans
In short: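 Broth dilution followed the NCCLS protocol. Test compound in DMSO was diluted in PBS, then tested at 1000 to 7.8 μg mL−1 in SD broth with about 2.5 × 10^3 cells per mL in 96-well plates. Plates were shaken 24 h at 30 °C, 150 rpm, and read at OD580. IC50 was the concentration halving absorbance versus untreated cells, taken from a log10 concentration versus % inhibition plot. Triplicates were run on separate occasions, with fluconazole as positive control.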

[2] = test system: C. tropicalis (ATCC 750); experiment: In vitro anticandidal activity, broth dilution; format: cell-based, Candida tropicalis; conditions: ATCC 750, 24 h, OD 580 nm
[3] = Hemolytic assay; format: cell-based; conditions: human, human red blood cells (erythrocyte suspension in PBS)
In short: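 Fresh human blood was collected in EDTA and spun 10 min at 2000 rpm. Erythrocytes were washed three times in PBS and made to a 10% (v/v) suspension, then diluted 1:10. Equal volumes of cells and test compound dilution series in PBS were incubated in triplicate for 1 h at 37 °C and re-centrifuged. Supernatant A450 was expressed relative to buffer (0%) and 1% Triton X-100 (100% lysis). Fluconazole was the reference.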

[4] = test system: human embryonic kidney (HEK-293) cells; experiment: Cytotoxicity by MTT assay; format: cell-based; conditions: HEK-293, 100 μg mL^−1, 24 h
In short: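 HEK-293 cells grown as monolayers in DMEM with 10% FBS, penicillin and streptomycin, 37 °C, 5% CO2, at most 30 passages. Seeded at about 8 × 10^3 cells per well, 24 h before dosing. Test compound (DMSO stock diluted in PBS) given at 10–200 μg mL−1 for 24 h at 37 °C. Serum-free medium, then MTT (5 mg mL−1 in PBS), 4 h. Formazan dissolved in DMSO, A570 read. Triplicate; viability relative to untreated cells.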

[5] = test system: C. albicans; experiment: Growth curve studies; format: cell-based, Candida albicans
In short: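 C. albicans revived on SD agar and pre-grown 16 h at 30 °C in SD broth. About 2 × 10^3 cells per mL were inoculated into 50 mL SD medium containing test compound at 2MIC, MIC or MIC/2, then shaken at 30 °C, 160 rpm. Fluconazole at 31.25 μg mL−1 and untreated cells served as controls. OD600 was read on 1 mL aliquots every 2 h from 0 to 24 h.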

[6] = test system: ergosterol content in C. albicans ATCC 90028; experiment: Sterol estimation assay; format: cell-based, Candida albicans; conditions: vs untreated cells

| SMILES | IC50 [1] [µg/mL] | IC50 ± S.D, C. tropicalis [2] [µg/mL] | hemolysis at 1 h, 1000 μg mL^−1 [3] [%] | cell viability (MTT) [4] | growth of Candida cells ([5]; 2MIC and MIC, 24 h) | nature of inhibition ([5]; no significant growth after 24 h at higher concentrations) | time after which growth was observed ([5]; sub-MIC (MIC/2), standard C. albicans strain) [h] | decrease in ergosterol content ([6]; 2MIC (500 μg mL^−1)) [%] | decrease in ergosterol content ([6]; MIC (250 μg mL^−1)) [%] | decrease in ergosterol content ([6]; MIC/2 (125 μg mL^−1)) [%] |
| --- | --- | --- | --- | --- | --- | --- | --- | --- | --- | --- |
| CCOC(=O)c1nc2ccccc2c(=O)n1Cc1cn(-c2cccc(Cl)c2)nn1 [Compound 5g, Ethyl 3-((1-(3-chlorophenyl)-1H-1,2,3-triazol-4-yl)methyl)-4-oxo-3,4-dihydroquinazoline-2-carboxylate] | 65.6 ± 3.2 (≈ 160 µM) | 28.2 ± 2.2 (≈ 68.8 µM) | < 20 | no significant decrease in cell viability | – | – | – | – | – | – |
| CCOC(=O)c1nc2ccccc2c(=O)n1Cc1cn(-c2ccc(C)cc2)nn1 [Compound 5n, Ethyl 4-oxo-3-((1-p-tolyl-1H-1,2,3-triazol-4-yl)methyl)-3,4-dihydroquinazoline-2-carboxylate] | 14.6 ± 2.1 (≈ 37.5 µM) | – | 41.2 | no significant decrease in cell viability | did not show any significant growth | fungicidal | 7 | 57 | 55 | 48 |
| O=C(O)c1nc2ccccc2c(=O)n1Cc1cn(-c2ccccc2F)nn1 [Compound 6c, 3-((1-(2-Fluorophenyl)-1H-1,2,3-triazol-4-yl)methyl)-4-oxo-3,4-dihydroquinazoline-2-carboxylic acid] | 101 ± 3.7 (≈ 276 µM) | – | < 20 | no significant decrease in cell viability | – | – | – | – | – | – |
